ChEMBL document CHEMBL1240354, “Efficacy of posaconazole against three clinical Aspergillus fumigatus isolates with mutations in the cyp51A gene” (Antimicrob Agents Chemother, 2010)
≈ marks a conversion by molar mass, not a printed value.

How the values were obtained:
Aspergillus fumigatus [1] = test: Antifungal activity against Aspergillus fumigatus isolate AZN 8196 harboring wild type Cyp51A protein by broth microdilution method; format: functional
Outline: (§1)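 Broth microdilution followed CLSI M38A. Isolates were stored in 10% glycerol broth at −80°C and revived on Sabouraud dextrose agar with 0.02% chloramphenicol for 5 to 7 days at 35°C before testing.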

Aspergillus fumigatus [2] = test: Antifungal activity against Aspergillus fumigatus isolate V28-77 harboring M220I mutation in Cyp51A protein by broth microdilution method; format: functional; outline: as §1
Aspergillus fumigatus [3] = test: Antifungal activity against Aspergillus fumigatus isolate V52-35 harboring TR L98H mutation in Cyp51A protein by broth microdilution method; format: functional; outline: as §1
Aspergillus fumigatus [4] = test: Antifungal activity against Aspergillus fumigatus isolate V59-73 harboring G54W mutation in Cyp51A protein by broth microdilution method; format: functional; outline: as §1
[5] = AUC in CD1 mouse infected with wild type Aspergillus fumigatus at 1 mg/kg, po qd for 14 days measured after 24 hrs post last dose by HPLC analysis; format: ADME, organism-based; parameters: time < 24 hr, dose 1 mg/kg, route oral; conditions: plasma
Outline: (§2)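 Female CD-1 mice (4-5 weeks, 20-22 g) were infected via the lateral tail vein with the wild-type isolate. Oral posaconazole was given once daily from 24 h. On treatment day 2, orbital blood was taken predose and 0.5-24 h postdose, 3 mice per time point. Plasma was assayed by HPLC-fluorescence. Cmax was observed directly. AUC0–24 used the log-linear trapezoidal rule, and CL = dose/AUC0–24.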

[6] = AUC in CD1 mouse infected with wild type Aspergillus fumigatus at 4 mg/kg, po qd for 14 days measured after 24 hrs post last dose by HPLC analysis; format: ADME, organism-based; parameters: time < 24 hr, dose 4 mg/kg, route oral; conditions: plasma; outline: as §2
[7] = AUC in CD1 mouse infected with wild type Aspergillus fumigatus at 16 mg/kg, po qd for 14 days measured after 24 hrs post last dose by HPLC analysis; format: ADME, organism-based; parameters: time < 24 hr, dose 16 mg/kg, route oral; conditions: plasma; outline: as §2
[8] = AUC in CD1 mouse infected with wild type Aspergillus fumigatus at 64 mg/kg, po qd for 14 days measured after 24 hrs post last dose by HPLC analysis; format: ADME, organism-based; parameters: time < 24 hr, dose 64 mg/kg, route oral; conditions: plasma; outline: as §2
Mus musculus [9] = test: Dose normalised AUC in CD1 mouse infected with wild type Aspergillus fumigatus at 1 mg/kg, po qd for 14 days measured after 24 hrs post last dose by HPLC analysis; format: ADME, organism-based; parameters: time < 24 hr, dose 1 mg/kg, route oral; conditions: in vivo; outline: as §2
Mus musculus [10] = test: Dose normalised AUC in CD1 mouse infected with wild type Aspergillus fumigatus at 4 mg/kg, po qd for 14 days measured after 24 hrs post last dose by HPLC analysis; format: ADME, organism-based; parameters: time < 24 hr, dose 4 mg/kg, route oral; conditions: in vivo; outline: as §2
Mus musculus [11] = test: Dose normalised AUC in CD1 mouse infected with wild type Aspergillus fumigatus at 16 mg/kg, po qd for 14 days measured after 24 hrs post last dose by HPLC analysis; format: ADME, organism-based; parameters: time < 24 hr, dose 16 mg/kg, route oral; conditions: in vivo; outline: as §2
Mus musculus [12] = test: Dose normalised AUC in CD1 mouse infected with wild type Aspergillus fumigatus at 64 mg/kg, po qd for 14 days measured after 24 hrs post last dose by HPLC analysis; format: ADME, organism-based; parameters: time < 24 hr, dose 64 mg/kg, route oral; conditions: in vivo; outline: as §2
[13] = Apparent oral clearance in CD1 mouse infected with wild type Aspergillus fumigatus at 1 mg/kg, po qd for 14 days measured after 24 hrs post last dose by HPLC analysis; format: ADME, organism-based; parameters: dose 1 mg/kg, route oral; conditions: in vivo; outline: as §2
[14] = Apparent oral clearance in CD1 mouse infected with wild type Aspergillus fumigatus at 4 mg/kg, po qd for 14 days measured after 24 hrs post last dose by HPLC analysis; format: ADME, organism-based; parameters: dose 4 mg/kg, route oral; conditions: in vivo; outline: as §2
[15] = Apparent oral clearance in CD1 mouse infected with wild type Aspergillus fumigatus at 16 mg/kg, po qd for 14 days measured after 24 hrs post last dose by HPLC analysis; format: ADME, organism-based; parameters: dose 16 mg/kg, route oral; conditions: in vivo; outline: as §2
[16] = Apparent oral clearance in CD1 mouse infected with wild type Aspergillus fumigatus at 64 mg/kg, po qd for 14 days measured after 24 hrs post last dose by HPLC analysis; format: ADME, organism-based; parameters: dose 64 mg/kg, route oral; conditions: in vivo; outline: as §2
[17] = Plasma concentration in CD1 mouse infected with wild type Aspergillus fumigatus at 1 mg/kg, […] by HPLC analysis; format: ADME, organism-based; parameters: dose 1 mg/kg, route oral; conditions: po
[18] = Plasma concentration in CD1 mouse infected with wild type Aspergillus fumigatus at 4 mg/kg, […] by HPLC analysis; format: ADME, organism-based; parameters: dose 4 mg/kg, route oral; conditions: po
[19] = Plasma concentration in CD1 mouse infected with wild type Aspergillus fumigatus at 16 mg/kg, […] by HPLC analysis; format: ADME, organism-based; parameters: dose 16 mg/kg, route oral; conditions: po
[20] = Plasma concentration in CD1 mouse infected with wild type Aspergillus fumigatus at 64 mg/kg, […] by HPLC analysis; format: ADME, organism-based; parameters: dose 64 mg/kg, route oral; conditions: po
[21] = Cmax in CD1 mouse infected with wild type Aspergillus fumigatus at 1 mg/kg, po qd for 14 days measured after 24 hrs post last dose by HPLC analysis; format: ADME, organism-based; parameters: dose 1 mg/kg, route oral; conditions: in vivo; outline: as §2
[22] = Cmax in CD1 mouse infected with wild type Aspergillus fumigatus at 4 mg/kg, po qd for 14 days measured after 24 hrs post last dose by HPLC analysis; format: ADME, organism-based; parameters: dose 4 mg/kg, route oral; conditions: in vivo; outline: as §2
[23] = Cmax in CD1 mouse infected with wild type Aspergillus fumigatus at 16 mg/kg, po qd for 14 days measured after 24 hrs post last dose by HPLC analysis; format: ADME, organism-based; parameters: dose 16 mg/kg, route oral; conditions: in vivo; outline: as §2
[24] = Cmax in CD1 mouse infected with wild type Aspergillus fumigatus at 64 mg/kg, po qd for 14 days measured after 24 hrs post last dose by HPLC analysis; format: ADME, organism-based; parameters: dose 64 mg/kg, route oral; conditions: in vivo; outline: as §2
[25] = Tmax in CD1 mouse infected with wild type Aspergillus fumigatus at 1 mg/kg, […] by HPLC analysis; format: ADME, organism-based; parameters: dose 1 mg/kg, route oral; conditions: in vivo, po
[26] = Tmax in CD1 mouse infected with wild type Aspergillus fumigatus at 4 mg/kg, […] by HPLC analysis; format: ADME, organism-based; parameters: dose 4 mg/kg, route oral; conditions: in vivo, po
[27] = Tmax in CD1 mouse infected with wild type Aspergillus fumigatus at 16 mg/kg, […] by HPLC analysis; format: ADME, organism-based; parameters: dose 16 mg/kg, route oral; conditions: in vivo, po
[28] = Tmax in CD1 mouse infected with wild type Aspergillus fumigatus at 64 mg/kg, […] by HPLC analysis; format: ADME, organism-based; parameters: dose 64 mg/kg, route oral; conditions: in vivo, po
Aspergillus fumigatus [29] = test: Ratio of AUC to MIC for wild type Aspergillus fumigatus infected in CD1 mouse; format: functional
Outline: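 The ratio was calculated as AUC0–24 from the mouse PK study (oral posaconazole once daily, 1 to 64 mg/kg) divided by the CLSI M38A broth microdilution MIC.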

Aspergillus fumigatus [30] = test: Antifungal activity against wild type Aspergillus fumigatus infected in CD1 mouse assessed as increase in mouse survival rate administered orally qd for 14 days measured on day 15 post fungal infection; format: functional, organism-based
Outline: (§3)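 Female CD-1 mice (4-5 weeks, 20-25 g, 11 per group) received an LD90 conidial inoculum of each isolate IV via the tail vein. Conidia were harvested in PBS/0.1% Tween 80, gauze-filtered and hemacytometer-counted. Posaconazole oral solution (1, 4, 16, 64 mg/kg) was given by gavage once daily for 14 days from 24 h post-infection; controls received saline. Survival was compared by log rank test, with survivors euthanized on day 15.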

Aspergillus fumigatus [31] = test: Antifungal activity against Aspergillus fumigatus isolate V52-35 harboring TR L98H mutation in Cyp51A protein infected in CD1 mouse assessed as increase in mouse survival rate administered orally qd for 14 days measured on day 15 post fungal infection; format: functional, organism-based; outline: as §3
Aspergillus fumigatus [32] = test: Antifungal activity against Aspergillus fumigatus isolate V28-77 harboring M220I mutation in Cyp51A protein infected in CD1 mouse assessed as increase in mouse survival rate administered orally qd for 14 days measured on day 15 post fungal infection; format: functional, organism-based; outline: as §3
Aspergillus fumigatus [33] = test: Antifungal activity against Aspergillus fumigatus isolate V59-73 harboring G54W mutation in Cyp51A protein infected in CD1 mouse assessed as increase in mouse survival rate administered orally qd for 14 days measured on day 15 post fungal infection; format: functional; outline: as §3
Aspergillus fumigatus [34] = test: Antifungal activity against Aspergillus fumigatus isolate V28-77 harboring M220I mutation in Cyp51A protein infected in CD1 mouse assessed as 50% effective pharmacodynamic index administered orally qd for 14 days measured post last dose; format: functional
Outline: (§4)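 EI50 came from fitting a variable-slope Hill equation to AUC0–24/MIC ratio versus 14-day survival. AUCs were taken from the PK study in wild-type-infected mice at each dose (1-64 mg/kg oral, once daily). Ratios were log10-transformed before analysis.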

Aspergillus fumigatus [35] = test: Antifungal activity against Aspergillus fumigatus isolate V52-35 harboring TR L98H mutation in Cyp51A protein infected in CD1 mouse assessed as 50% effective pharmacodynamic index administered orally qd for 14 days measured post last dose; format: functional; outline: as §4

SMILES: C[C@@H]1[C@H](O)[C@@H](C)/C=C/C=C/C=C/C=C/C=C/C=C/C=C/[C@H](O[C@@H]2O[C@H](C)[C@@H](O)[C@H](N)[C@@H]2O)C[C@@H]2O[C@](O)(C[C@@H](O)C[C@@H](O)[C@H](O)CC[C@@H](O)C[C@@H](O)CC(=O)O[C@H]1C)C[C@H](O)[C@H]2C(=O)O [AMPHOTERICIN B]
- MIC (Aspergillus fumigatus [1]): 0.5 mg/L (≈ 0.541 µM)
- MIC (Aspergillus fumigatus [2]): 0.5 mg/L (≈ 0.541 µM)
- MIC (Aspergillus fumigatus [3]): 0.5 mg/L (≈ 0.541 µM)
- MIC (Aspergillus fumigatus [4]): 0.5 mg/L (≈ 0.541 µM)

SMILES: CC[C@H](C)C[C@H](C)CCCCCCCCC(=O)N[C@H]1C[C@@H](O)[C@@H](NCCN)NC(=O)[C@@H]2[C@@H](O)CCN2C(=O)[C@H]([C@H](O)CCN)NC(=O)[C@H]([C@H](O)[C@@H](O)c2ccc(O)cc2)NC(=O)[C@@H]2C[C@@H](O)CN2C(=O)[C@H]([C@@H](C)O)NC1=O [CASPOFUNGIN]
- minimal effective concentration (Aspergillus fumigatus [1]; read-out: MEC): 0.25 µg/mL
- minimal effective concentration (Aspergillus fumigatus [2]; read-out: MEC): 0.25 µg/mL
- minimal effective concentration (Aspergillus fumigatus [3]; read-out: MEC): 0.25 µg/mL
- minimal effective concentration (Aspergillus fumigatus [4]; read-out: MEC): 0.25 µg/mL

SMILES: CC[C@@H]([C@H](C)O)n1ncn(-c2ccc(N3CCN(c4ccc(OC[C@@H]5CO[C@@](Cn6cncn6)(c6ccc(F)cc6F)C5)cc4)CC3)cc2)c1=O [POSACONAZOLE]
- MIC (Aspergillus fumigatus [1]): 0.031 mg/L (≈ 0.0442 µM)
- MIC (Aspergillus fumigatus [2]): 0.5 mg/L (≈ 0.713 µM)
- MIC (Aspergillus fumigatus [3]): 0.5 mg/L (≈ 0.713 µM)
- MIC (Aspergillus fumigatus [4]): > 16 mg/L
- AUC at 24 h [5]: 10.2 µg·h/mL
- AUC at 24 h [6]: 45.1 µg·h/mL
- AUC at 24 h [7]: 159 µg·h/mL
- AUC at 24 h [8]: 297 µg·h/mL
- AUC (Mus musculus [9]): 10.2 kg·h/L
- AUC (Mus musculus [10]): 11.3 kg·h/L
- AUC (Mus musculus [11]): 9.96 kg·h/L
- AUC (Mus musculus [12]): 4.64 kg·h/L
- CL/F [13]: 0.1 L/h/kg
- CL/F [14]: 0.09 L/h/kg
- CL/F [15]: 0.1 L/h/kg
- CL/F [16]: 0.22 L/h/kg
- concentration [17]: 0.11 µg/mL
- concentration [18]: 0.94 µg/mL
- concentration [19]: 2.7 µg/mL
- concentration [20]: 9.33 µg/mL
- Cmax [21]: 0.98 µg/mL
- Cmax [22]: 3.11 µg/mL
- Cmax [23]: 9.03 µg/mL
- Cmax [24]: 17.8 µg/mL
- Tmax [25]: 4 h
- Tmax [26]: 2 h
- Tmax [27]: 8 h
- Tmax [28]: 8 h
- RatioAUC/MIC (Aspergillus fumigatus [29]): 1000
- Activity (Aspergillus fumigatus [30]): Dose-dependent effect
- Activity (Aspergillus fumigatus [31]): Dose-dependent effect
- Activity (Aspergillus fumigatus [32]): Dose-dependent effect
- Activity (Aspergillus fumigatus [33]): Dose-dependent effect
- ED50 (Aspergillus fumigatus [33]; isolate V59-73, po): 29 mg/kg
- Activity (Aspergillus fumigatus [34]): 321
- Activity (Aspergillus fumigatus [35]): 321

SMILES: CCC(C)n1ncn(-c2ccc(N3CCN(c4ccc(OCC5COC(Cn6cncn6)(c6ccc(Cl)cc6Cl)O5)cc4)CC3)cc2)c1=O (configuration not stated) [ITRACONAZOLE]
- MIC (Aspergillus fumigatus [1]): 0.125 mg/L (≈ 0.177 µM)
- MIC (Aspergillus fumigatus [2]): > 16 mg/L
- MIC (Aspergillus fumigatus [3]): > 16 mg/L
- MIC (Aspergillus fumigatus [4]): > 16 mg/L

SMILES: C[C@@H](c1ncncc1F)[C@](O)(Cn1cncn1)c1ccc(F)cc1F [VORICONAZOLE]
- MIC (Aspergillus fumigatus [1]): 0.25 mg/L (≈ 0.716 µM)
- MIC (Aspergillus fumigatus [2]): 0.25 mg/L (≈ 0.716 µM)
- MIC (Aspergillus fumigatus [3]): 2 mg/L (≈ 5.73 µM)
- MIC (Aspergillus fumigatus [4]): 0.125 mg/L (≈ 0.358 µM)
